# This is a sample that favours compounds with a hit; in the whole collection about 2.3% have one here.
# TRPC4 potent – allosterically enhances the mouse TRPC4 cation channel. Q9QUQ5. B-score at 10 µM. HEK293 TRPC4beta/mu-opioid, DAMGO EC20, Fluo-4 Ca2+ flux; active compounds read high. actives 0.42% (n = 310,000);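 active = B-score of calcium response area above 5 SD of library B-scores, with initial fluorescence ratio within 5 SD of library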
# TRPC6 inhibitor – inhibitors of mouse TRPC6 channel. Q61143. HEK293-TRPC6, membrane potential dye, ACh-evoked depolarization; active compounds read low. B-score at 10 µM. actives 1.1% (n = 310,000). AID 2553;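 active = B-score under library mean minus 3 SD, initial fluorescence not abnormally high, positive integrated signal ratio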;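 note: B-score derived from integrated fluorescence ratio over the kinetic read; more negative B-score means stronger inhibition of depolarization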
# Target sequence (Q61143 whole entry, looked up): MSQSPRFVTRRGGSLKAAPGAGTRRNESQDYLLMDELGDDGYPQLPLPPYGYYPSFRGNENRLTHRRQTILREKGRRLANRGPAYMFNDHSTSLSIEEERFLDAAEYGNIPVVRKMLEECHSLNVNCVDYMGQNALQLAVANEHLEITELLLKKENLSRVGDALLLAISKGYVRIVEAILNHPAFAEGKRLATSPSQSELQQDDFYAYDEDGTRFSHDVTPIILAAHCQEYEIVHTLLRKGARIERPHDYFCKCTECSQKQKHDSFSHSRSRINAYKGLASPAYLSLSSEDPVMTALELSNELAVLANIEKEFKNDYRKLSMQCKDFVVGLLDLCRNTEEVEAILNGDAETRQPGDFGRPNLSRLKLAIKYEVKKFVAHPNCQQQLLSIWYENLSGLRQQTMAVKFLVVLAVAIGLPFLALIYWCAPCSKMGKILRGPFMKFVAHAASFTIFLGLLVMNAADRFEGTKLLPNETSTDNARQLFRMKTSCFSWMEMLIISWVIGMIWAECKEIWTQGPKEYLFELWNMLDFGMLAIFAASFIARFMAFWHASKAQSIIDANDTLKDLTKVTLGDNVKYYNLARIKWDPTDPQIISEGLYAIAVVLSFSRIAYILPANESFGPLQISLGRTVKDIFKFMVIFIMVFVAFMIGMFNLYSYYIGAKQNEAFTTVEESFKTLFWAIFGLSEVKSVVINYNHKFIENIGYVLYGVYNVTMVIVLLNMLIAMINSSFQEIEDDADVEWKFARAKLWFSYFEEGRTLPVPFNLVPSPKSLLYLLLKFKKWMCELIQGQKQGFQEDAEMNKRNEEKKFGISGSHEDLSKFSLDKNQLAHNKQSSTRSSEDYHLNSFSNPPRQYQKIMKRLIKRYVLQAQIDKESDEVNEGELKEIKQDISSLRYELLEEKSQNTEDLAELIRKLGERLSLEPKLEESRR
# TRPC6 act – activators of mouse TRPC6 channel; Q61143; HEK293-TRPC6 membrane potential dye fluorescence; active compounds read high; B-score at 10 µM; actives 0.13% (n = 310,000); AID 2550;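 active = B-score of the integrated fluorescence ratio above library mean plus 3 SD, and starting fluorescence ratio within library mean plus 5 SD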;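 note: higher score means more depolarization so channel activation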
# TRPC4 inh – blocks the mouse TRPC4 cation channel. HEK293 TRPC4beta/mu-opioid, DAMGO-evoked Fluo4 calcium flux; active compounds read low. B-score at 10 µM. actives 0.39% (n = 300,000). AID 2247;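 active = B-score over 3 SD under the library average, no early fluorescence shift, positive overall ratio signal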
#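 Assay system: Stable TRPC4beta/mu-opioid receptor HEK293 cells | Reagent: DAMGO in two steps, submaximal then maximal | Compound dosing: Single concentration per test compound | Signal: Fluo4 Ca2+ flux fluorescence | Evaluation: Per-well B score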
# TRPC4 act – opens the mouse TRPC4 cation channel; Q9QUQ5; HEK293 TRPC4beta/mu-opioid, Fluo4 calcium fluorescence; active compounds read high; B-score at 10 µM; actives 0.49% (n = 310,000);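 active = B-score above 5 SD of library B-scores, and initial fluorescence ratio not above library mean plus 5 SD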;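 note: positive B-score marks a calcium rise read as TRPC4 activation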
#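 System – HEK293 cells stably co-expressing mouse TRPC4beta and mu-opioid receptor · Signal – Fluo4 calcium-sensitive dye fluorescence, kinetic, 1 Hz baseline · Benchmarks – buffer (low) and maximal DAMGO (high) · Read-out – B score of integrated fluorescence ratio per well · Incubation – dye loading 45 min room temperature, 110 s kinetic read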
# TRPC4 sel inh 2 – second check of whether TRPC6 inhibitors also affect mouse TRPC4; shares compounds with TRPC6 inhibitor; inhibition, % at 10 µM; actives 42% (n = 920); HEK293 TRPC4/MOR, membrane potential dye fluorescence; channel activated by saturating DAMGO dose;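 active = compounds whose fluorescence signal differed from control wells by over 3 SD, either direction, in both duplicate plates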
# TRPC4 spec – selectivity of TRPC6 inhibitors: effect on mouse TRPC4. actives 61% (n = 920). shares compounds with TRPC6 inhibitor. HEK293 TRPC4/mu-opioid, membrane potential fluorescence. AID 2777. activity change, negative = inhibition, % at 10 µM;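 active = rise or fall in signal beyond 3 SD of buffer-only wells in both replicate plates, either sign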;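 note: integrated kinetic ratio of fluorescence range over baseline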
# HEK293 MPD ctr 2-1 – parental HEK293 nonspecific activity of TRPC6 inhibitors, second screen; shares compounds with TRPC6 inhibitor; parental HEK293 membrane potential dye fluorescence; maximal acetylcholine challenge after compound addition; signal change vs control, % at 10 µM; actives 31% (n = 920);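 active = membrane potential signal moving either way by over 3 SD of the maximum-effect control, in both duplicate plates, meaning non-specific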
# HEK293 MPD ctr-1 – parental HEK293 nonspecific activity of TRPC6 inhibitors; shares compounds with TRPC6 inhibitor; parental HEK293 membrane potential dye fluorescence; membrane potential signal change, % at 10 µM; actives 60% (n = 920);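 active = membrane potential signal shifting up or down by more than 3 SD of buffer-only wells, on both duplicate plates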
# HEK293 MPD ctr-2 – parental HEK293 nonspecific activity of TRPC6 modulators | actives 51% (n = 2,400) | membrane potential dye fluorescence | membrane potential signal change, % at 10 µM | shares compounds with TRPC6 inhibitor;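 active = membrane potential signal moves up or down beyond 5 SD from buffer-only wells, on both duplicate plates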
# HEK293 MPD ctr 2-2 – second counter-screen for TRPC6 modulators: effect in parental HEK293 cells; shares compounds with TRPC6 inhibitor; membrane potential dye fluorescence; after compound, maximal acetylcholine stimulation; inhibition, % at 10 µM; actives 14% (n = 2,400); AID 488926;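 active = membrane potential signal drops by more than 5 SD from the mean control signal, in both duplicate plates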
# TRPC4 ctr mod – selectivity of TRPC6 modulators against mouse TRPC4; shares compounds with TRPC6 inhibitor; HEK293 TRPC4/mu-opioid, membrane potential fluorescence; percent change from control (negative = decrease, positive = increase), % at 10 µM; actives 69% (n = 2,400);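 active = membrane potential signal moved up or down beyond 5 SD of buffer control wells, in both duplicate plates, actives on both sides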
# TRPC4/MOR inh 2 – mouse TRPC4 off-target activity of TRPC6 modulators, second screen; inhibition, % at 10 µM; actives 55% (n = 2,400); shares compounds with TRPC6 inhibitor; HEK293 TRPC4/mu-opioid, membrane potential dye fluorescence; stimulated with maximal-effect DAMGO; AID 488928;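 active = drop in membrane potential signal beyond 5 SD of the control wells in both duplicate plates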;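 note: TRPC4 counter screen for TRPC6 hits run under conditions tuned for TRPC6 not TRPC4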
# TRPC6 block conf – mouse TRPC6 inhibitor confirmation; actives 43% (n = 3,300); inhibition, % at 10 µM; HEK293-TRPC6, membrane potential dye, ACh-evoked depolarization; AID 488960; shares compounds with TRPC6 inhibitor;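 active = fluorescence ratio falls more than 5 SD below the full-stimulation control mean, in both duplicate runs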;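 note: integrated fluorescence ratio of peak minus minimum over baseline after agonist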
# TRPC6 act confirm – mouse TRPC6 activator confirmation. activation, % at 10 µM. AID 488961. HEK293-TRPC6 membrane potential dye fluorescence, FDSS. shares compounds with TRPC6 inhibitor. actives 11% (n = 2,800);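 active = ratio signal rise beyond 5 SD above unstimulated control wells' mean, seen in both duplicate runs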
# Hits are given with their value; . = inactive; / = no result shown.
SMILES,TRPC4 potent,TRPC6 inhibitor,TRPC6 act,TRPC4 inh,TRPC4 act,HEK293 MPD ctr-2,HEK293 MPD ctr 2-2,TRPC4 ctr mod,TRPC4/MOR inh 2,TRPC6 block conf,TRPC6 act confirm,others
O=C(O)CC(C(=O)O)c1ccc(OCCCCOc2ccc(C(CC(=O)O)C(=O)O)cc2)cc1 (stereo unspecified),.,.,.,.,.,/,/,/,/,/,/,
CCC(C)(C)n1nnnc1C(c1ccc(C)cc1)N1CCN(C(=O)c2ccco2)CC1 (stereo unspecified),.,.,.,.,.,/,/,/,/,/,/,
COc1cccc(CN2CCN(C(=O)c3cccc4ccccc34)CC2)c1,.,.,12,.,.,.,.,10%,.,.,33%,
CCC(C(=O)O)N1C(=O)c2ccccc2C1=O (stereo unspecified),.,.,.,.,.,/,/,/,/,/,/,
O=C(OCc1nnc(-c2ccccc2)o1)c1ccc(Cl)cc1,.,.,.,.,.,/,/,/,/,/,/,
CCN1CCN(CCn2c(=S)[nH]c3ccccc3c2=O)CC1,.,-6.3,.,.,.,.,.,.,.,41%,.,
CCOC(=O)c1ccc(NC(=O)CN(Cc2ccc(Cl)cc2)S(C)(=O)=O)cc1,.,-6.6,.,.,.,/,/,/,/,.,.,TRPC4 sel inh 2=.;TRPC4 spec=-12%;HEK293 MPD ctr 2-1=.;HEK293 MPD ctr-1=.
CC1Cc2ccccc2N1C(=O)C1CC(=O)N(c2ccccc2)C1 (stereo unspecified),.,.,.,.,.,/,/,/,/,/,/,
C=CCN(c1ccccc1)S(=O)(=O)c1cccc(C(=O)NC2CCN(Cc3ccccc3)CC2)c1,.,-6.6,.,.,.,.,.,.,57%,.,.,
COc1ccc(C2C3=C(CC(C)(C)CC3=O)Oc3ncn(CC(C)C)c(=N)c32)cc1 (stereo unspecified),.,.,.,.,.,/,/,/,/,/,/,
CCc1ccc(-c2nc(CN3CCC(C(=O)NCCN(CC)c4ccccc4)CC3)c(C)o2)cc1,.,-5.6,.,.,.,.,.,.,62%,.,.,
COc1ccc(C(=O)NCC2(c3ccc(OC)c(OC)c3)CCCC2)c(OC)c1,.,.,.,.,.,/,/,/,/,/,/,
CCOC(=O)N1CCC(c2cc(=O)n3[nH]cc(C(=O)OC)c3n2)CC1,.,.,.,.,.,/,/,/,/,/,/,
COc1ccccc1CCN1CCCC(CN(C)Cc2ccc(OCCO)cc2)C1 (stereo unspecified),.,.,.,.,.,/,/,/,/,/,/,
COc1ccc2[nH]c3c(C)c4ccncc4c(C)c3c2c1,.,-6.21,.,.,.,-159.0%,.,-43.0%,33.0%,.,.,
CN1CCC(NCCC(c2ccc(F)cc2)c2ccc(Cl)cc2)CC1 (stereo unspecified),.,-5.4,.,.,.,104%,.,18%,56%,.,/,
CCN(C(=O)COC(=O)c1cc2c(s1)CCCCC2)C1CCS(=O)(=O)C1 (stereo unspecified),.,.,.,.,.,/,/,/,/,/,/,
CCOc1cc(CN2CCN(c3ncccn3)CC2)ccc1OC,.,.,.,.,.,/,/,/,/,/,/,
C[n+]1ccc(/C=N/Nc2nc(Cl)c(C#N)c(Cl)c2Cl)cc1,.,-7.59,.,.,.,/,/,/,/,61.9%,.,TRPC4 sel inh 2=65.5%;TRPC4 spec=.;HEK293 MPD ctr 2-1=-108.0%;HEK293 MPD ctr-1=.
Cc1nn(C(=O)N2CCOCC2)c(C)c1C,.,-5.5,.,.,.,.,.,.,.,.,.,
NCCCC(=O)N1c2ccccc2Sc2ccccc21,.,-6.91,.,.,.,/,/,/,/,.,.,TRPC4 sel inh 2=.;TRPC4 spec=.;HEK293 MPD ctr 2-1=.;HEK293 MPD ctr-1=.
CCN(CC)CCN(C(=O)c1ccc([N+](=O)[O-])cc1)c1nc2c(OC)cccc2s1,.,-6.3,.,.,.,.,.,-12%,36%,.,.,
CC(=O)Nc1ccc(NS(=O)(=O)c2ccccc2)cc1,.,.,.,.,.,/,/,/,/,/,/,
COc1cc(/C=C2\S/C(=N/S(=O)(=O)c3ccc(C)cc3)NC2=O)c([N+](=O)[O-])cc1OC,.,.,.,.,.,/,/,/,/,/,/,
COCCCNc1cc(C)nc2ccccc12,.,-7.4,.,-6,.,-264%,.,-50%,63%,.,.,
SMILES,TRPC4 potent,TRPC6 inhibitor,TRPC6 act,TRPC4 inh,TRPC4 act,HEK293 MPD ctr-2,HEK293 MPD ctr 2-2,TRPC4 ctr mod,TRPC4/MOR inh 2,TRPC6 block conf,TRPC6 act confirm,others
O=C(C[n+]1ccc(-c2ccccc2)cc1)Nc1ccc([N+](=O)[O-])cc1,.,.,.,.,.,/,/,/,/,/,/,
CCN(CC)CCNC(=O)c1ccc(NC(=O)c2cc(S(=O)(=O)N3CCCCC3)ccc2C)cc1,.,-5.26,.,.,.,.,65.0%,10.5%,.,60.0%,.,
Cc1ccc2nc3c(cc(C(=O)NC4CCCCC4)c(=N)n3C3CCCCC3)c(=O)n2c1,.,-7.81,.,.,.,-132.5%,.,-31.0%,43.0%,36.5%,.,
O=[N+]([O-])c1ccc2nc(-c3ccncc3)[nH]c2c1,.,-6.36,.,.,.,-304.5%,59.5%,-52.0%,35.5%,.,.,
CN1CCN(/N=C/c2nc(-c3ccc(Cl)cc3)n3ccccc23)CC1,.,-5.3,.,.,.,-164%,.,-36%,40%,.,.,
CC(=O)C1CCCN(C(=O)c2ccc3nc(Cc4cccc(Cl)c4)oc3c2)C1 (stereo unspecified),.,.,.,.,.,/,/,/,/,/,/,
COCCCNc1ccnc2c(Cl)cccc12,.,-9,.,.,.,-287%,.,-44%,48%,.,.,
